Published values pooled from the literature.
Protocols differ between the studies behind these lines.
Target: Serine/threonine-protein kinase PLK3 (PLK3, Homo sapiens, UniProt Q9H4B4)

COc1cc(-c2cc(-c3ccc(N4CCNCC4)cc3)cnc2C)cc(OC)c1OC  inhibition (enzyme activity, inhibitor; 1 µM): 1%
CS(=O)(=O)Nc1cccc(-c2csc(NC(=O)CSc3nc4nccnc4c(=O)n3CCc3ccccc3)n2)c1  inhibition (enzyme activity, inhibitor; 10 µM): 6%
Cc1ccc(C(=O)Nc2ccc(CN3CCN(C)CC3)c(C(F)(F)F)c2)cc1C#Cc1cnc2cccnn12  remaining activity (enzyme activity, inhibitor; 23.5 nM): 89%
CNC(=O)Nc1ccc2c(c1)[C@@]1(CC2)OC(=O)N(CC(=O)N(Cc2ccc(F)cc2)[C@@H](C)C(F)(F)F)C1=O  remaining binding (cell-free assay, competition with immobilised ligand; 1 µM): 84%
Cc1ccc(NC(=O)c2ccc(C)c(C(F)(F)F)c2)cc1C#Cc1nn(C2CCC(O)CC2)c2ncnc(N)c12 (stereo not shown)  remaining signal (cell-free assay; 10 µM): 93%
CC/C(=N\NC(=O)NCc1cccc(O)c1)c1ccc(O)c(C)c1O  inhibition (enzyme activity, inhibitor; 0.1 µM): 2.5%
COc1cc2ncnc(Nc3ccc(Oc4ccccc4)cc3C)c2cc1OC  inhibition (enzyme activity, inhibitor; 1 µM): -1%
CCN(CC)CCNC(=O)c1c(C)[nH]c(/C=C2\C(=O)Nc3ccc(F)cc32)c1C  inhibition (enzyme activity, inhibitor; 0.3 µM): -10%
O=C1Nc2ccc(Cl)cc2C1=Cc1cc(Cl)c(O)c(Cl)c1  remaining signal (cell-free assay; 0.5 µM): 98.2%
Cc1cc(NC(=O)c2cccc3cc(-c4cccc5[nH]nc(N)c45)ccc23)ccc1F  activity vs control (enzyme activity, inhibitor; 0.1 µM): 92%
CCOc1cc(-c2nncn2C)ccc1Nc1ncc2cc(C)nc(NCC(C)(C)C)c2n1  inhibition (enzyme activity, inhibitor, FRET; 1 µM): 19%
COc1ccc2c(O[C@@H]3C[C@H]4C(=O)N[C@]5(C(=O)O)CC5/C=C\CCCCC[C@H](NC(=O)OC5CCCC5)C(=O)N4C3)cc(-c3csc(NC(=O)C(C)C)n3)nc2c1C (stereo partly shown)  remaining binding (cell-free assay, competition with immobilised ligand; 1 µM): 79%
CNC(=O)c1cc(Oc2ccc(NC(=O)Nc3ccc(Cl)c(C(F)(F)F)c3)cc2)ccn1  inhibition (enzyme activity, inhibitor; 0.3 µM): -12%
Nc1ncnc2occ(-c3ccc(NC(=O)Nc4cc(C(F)(F)F)ccc4F)cc3)c12  remaining signal (cell-free assay, inhibitor; 20 µM): 0.05%
FC(F)(F)c1ccc2c(c1)nc(-c1cccnc1)n2C1CC1  remaining binding (cell-free assay, competition with immobilised ligand; 1 µM): 100%
COc1cc(Cl)c(C(=O)N[C@@H](CN[C@H]2CC[C@@H](N)CC2)Cc2ccc(C#N)cc2)cc1-c1ccc(CN[C@H](C)c2ccc(C)cc2)o1  remaining activity (enzyme activity, inhibitor; 1 µM): 105%
CN([C@@H]1CCc2c(CC(=O)O)c3cc(S(C)(=O)=O)ccc3n2C1)S(=O)(=O)c1ccc(F)cc1  remaining binding (cell-free assay, competition with immobilised ligand; 1 µM): 70%
Cc1ccc(Nc2nccc(N(C)c3ccc4c(C)n(C)nc4c3)n2)cc1S(N)(=O)=O  inhibition (enzyme activity, inhibitor; 10 µM): -9%
CSc1cccnc1N1CCN(Cc2nc3ccccc3[nH]2)CC1  remaining binding (cell-free assay, competition with immobilised ligand; 1 µM): 80%
Cc1sc(C(=O)NC2COC2)cc1-n1cc(NC(=O)Nc2c(F)cccc2Cl)cn1  remaining activity (enzyme activity, inhibitor; 10 µM): 102%
O=C(N1CCS(=O)(=O)CC1)N1C[C@H](c2ccc(OC(F)(F)F)cc2)C[C@H](c2nc(C3CC3)no2)C1  remaining binding (cell-free assay, competition with immobilised ligand; 1 µM): 98%
O=C(Nc1cnn(-c2csc(C(=O)NC3COC3)c2)c1)Nc1c(F)cccc1Cl  remaining activity (enzyme activity, inhibitor; 5 µM): 96%
CCCS(=O)(=O)Nc1ccc(F)c(C(=O)c2c[nH]c3ncc(-c4ccc(Cl)cc4)cc23)c1F  inhibition (enzyme activity, inhibitor; 1 µM): < 10%
CCCOc1ccc([C@H]2[C@H](C(=O)O)[C@@H](c3ccc4c(c3)OCO4)CN2CC(=O)Nc2c(CC)cccc2CC)cc1  remaining binding (cell-free assay, competition with immobilised ligand; 1 µM): 83%
O=C1NC(=O)c2cc(Nc3ccc(F)cc3)c(Nc3ccc(F)cc3)cc21  remaining signal (cell-free assay; 0.5 µM): 98%
